Data on two compounds can be found in PMC7486978 (Molecular pharmaceutics, 2019).

One data set in a line: in vivo. Type of data set: in vivo, BALB/c nude mice. To be noted: female, BALB/c nude, mouse, in vivo, total radioactivity.
In another data set the test system is MCF-7 xenograft mice. In words: in vivo. To be noted: for tumor uptake (biodistribution): no blocking, mean ± SD. The format is in vivo, BALB/c nude mice.
In data set [1] the test system is MDA-MB-468 xenograft mice. Description: Post-imaging biodistribution. Type of data set: in vivo, BALB/c nude mice. The note with it: 1 h p.i., mean ± SD, n = 4. The gist of the method: (§1)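 Female BALB/c nude mice were injected s.c. in the right shoulder with 1.0 × 10⁷ cells (MDA-MB-231/MDA-MB-468 grown in L-15 without CO₂; MX-1 in high-glucose DMEM, 10% FBS, 5% CO₂). They were used at tumor size 0.8–1.0 cm and given ⁶⁸Ga-labelled test compound (6.5–9 MBq, 125 μL) by tail vein. PET/CT under 2.0% isoflurane ran at 30 min. Mice were euthanized at 1 h; tissues weighed, γ-counted, decay-corrected %ID/g, mean ± SD.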

Data set [2] concerns MDA-MB-468 tumor xenograft. In words: Small-animal PET/CT imaging, ROI tumor uptake. To be noted: MDA-MB-468 xenograft, 30 min p.i., 6.5–9 MBq; n = 4. The format is in vivo, BALB/c nude mice.
In data set [3] the test system is MDA-MB-231 tumor xenograft. Description: Small-animal PET/CT imaging, ROI tumor uptake. Type of data set: in vivo, BALB/c nude mice. The note with it: MDA-MB-231 xenograft, 30 min p.i., 6.5–9 MBq; n = 4.
In another data set the test system is MX-1 xenograft mice. Description: Post-imaging biodistribution. Type of data set: in vivo, BALB/c nude mice. The note with it: 1 h p.i., mean ± SD, n = 4. The gist of the method: as §1
A further data set deals with MX-1 tumor xenograft. In words: Small-animal PET/CT imaging, ROI tumor uptake. The format is in vivo, BALB/c nude mice. The note with it: MX-1 xenograft, 30 min p.i., 6.5–9 MBq; n = 4.
The test system of a further data set is MCF-7 cells. Description: In vitro cell uptake and blocking study. The format is cell-based, human. To be noted: 100 times excess (100 pmol) nonradioactive RGD, NGR, RGD+NGR or NGR-RGD 15 min in advance; 2 h at 37 °C.
The subject of data set [4] is MDA-MB-231 xenograft mice. Description: Post-imaging biodistribution. The format is in vivo, BALB/c nude mice. To be noted: 1 h p.i., mean ± SD, n = 4. In outline:
as §1

In the next data set the test system is MCF-7 tumor xenograft. In words: Small-animal PET/CT imaging, ROI tumor uptake. The note with it: MCF-7 xenograft, 30 min p.i., n = 4. The format is in vivo, BALB/c nude mice.
Data set [5] is described as follows: In vitro stability in PBS. Type of data set: physicochemical. The note with it: PBS pH 7.4, 37 °C, 2 h, 14.8 MBq; analytical radio-HPLC. The gist of the method: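 ⁶⁸Ga-labelled test compound was prepared by heating precursor with [⁶⁸Ga]GaCl₃ in sodium acetate buffer (final pH about 4.0) at 90 °C for 5 min and used unpurified. Tracer (14.8 MBq) was held in PBS pH 7.4 at 37 °C for 2 h.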

Setting [6] is: MCF-7 xenograft mice, 1 h p.i., n = 4.

Bridge positions count the residues as written; N and C are the ends. Peptide text beside a SMILES is read from it. * marks the point of attachment. NOTA(2S-Bn(4-NHCS)) = O=C(O)CN1CCN(CC(=O)O)C[C@H](Cc2ccc(NC(=S)*)cc2)N(CC(=O)O)CC1

As a reminder, the tissue uptake is the percentage of the injected dose found per gram of tissue. Regarding `N=C(N)NCCC[C@@H]1NC(=O)CNC(=O)[C@H](CC(N)=O)NC(=O)[C@H](CCCCNC(=S)Nc2ccc(C[C@H]3CN(CC(=O)O)CCN(CC(=O)O)CCN3CC(=O)O)cc2)NC(=O)CC[C@@H](C(N)=O)NC1=O` [^68Ga-NGR, metal not drawn, reference compound] (K(NOTA(2S-Bn(4-NHCS)))NGRE-NH2; lactam N-5; C-terminus assumed), the tissue uptake at 1 h in “in vivo” came out at 0.87 ± 0.04 %ID/g. For the same compound, in the data set on MCF-7 xenograft mice (setting [6]), the “tumor uptake (biodistribution)” value is 0.14 ± 0.04 %ID/g.

“c(RGDyK)-PEG4-NOTA-click-PEG4-c(CNGRC) (bicyclic or more) [^68Ga-NGR-RGD]”: in the data set on MCF-7 xenograft mice (MCF-7 xenograft mice, 1 h p.i., coinjection of excess unlabeled NGR-RGD, n = 4), the “tumor uptake (biodistribution), blocked with NGR-RGD” value turned out to be 0.16 ± 0.04 %ID/g. Moreover, the “tumor uptake (biodistribution), blocked with NGR” value in the data set with MCF-7 xenograft mice (MCF-7 xenograft mice, 1 h p.i., coinjection of excess unlabeled NGR, n = 4) was determined as 0.67 ± 0.02 %ID/g. The “tumor uptake (biodistribution), blocked with RGD+NGR” value in the data set on MCF-7 xenograft mice (MCF-7 xenograft mice, 1 h p.i., coinjection of excess unlabeled RGD+NGR, n = 4) turned out to be 0.20 ± 0.07 %ID/g. The “tumor uptake (biodistribution), blocked with RGD” value in the data set with MCF-7 xenograft mice (MCF-7 xenograft mice, 1 h p.i., coinjection of excess unlabeled RGD, n = 4) is recorded as 0.17 ± 0.04 %ID/g. For the same compound, the “tumor uptake (biodistribution)” value with MCF-7 xenograft mice (setting [6]) was 1.02 ± 0.16 %ID/g; in data set [1], 0.28 ± 0.04 %ID/g; in the data set on MX-1 xenograft mice it was 0.20 ± 0.03 %ID/g; in data set [4], 0.53 ± 0.05 %ID/g. Also, the “accumulation in the kidneys (biodistribution)” value in the data set with MCF-7 xenograft mice (mouse, in vivo, 1 h) is reported as 2.52 ± 0.30 %ID/g. The “tumor uptake (PET ROI)” value is reported as 0.76 ± 0.10 %ID/g in data set [2], 1.04 ± 0.06 %ID/g in [3], 0.41 ± 0.08 %ID/g with MX-1 tumor xenograft and 1.03 ± 0.08 %ID/g in the data set on MCF-7 tumor xenograft (comparison of tumor types (Figure 5B)). Also, the “uptake by MCF-7 cells when pretreated with excess of blocking agents” value in the data set with MCF-7 cells was “decreased significantly”. Also, in the data set on MCF-7 tumor xenograft (coinjected unlabeled NGR 20 mg/kg), the “tumor uptake (PET ROI), blocked by NGR” value was 0.80 ± 0.03 %ID/g. The “tumor uptake (PET ROI), blocked by NGR-RGD” value in the data set with MCF-7 tumor xenograft (coinjected unlabeled NGR-RGD 20 mg/kg) is 0.28 ± 0.06 %ID/g. Besides, in the data set on MCF-7 tumor xenograft (coinjected unlabeled RGD 20 mg/kg), the “tumor uptake (PET ROI), blocked by RGD” value amounted to 0.37 ± 0.05 % ID/g. Also, in the data set with MCF-7 tumor xenograft (coinjected unlabeled RGD+NGR 20 mg/kg), the “tumor uptake (PET ROI), blocked by RGD+NGR” value is on record as 0.31 ± 0.03 %ID/g. In data set [5], the “proportion of the intact tracer” value is listed as “exceeded 95%”.
